# Experimental data pooled from the literature.
# Compare with care: the assays were run in different laboratories.
# Target: Calcium/calmodulin-dependent protein kinase type II subunit gamma (CAMK2G, Homo sapiens, UniProt Q13555)
SMILES,effect on,mode,method,tested at,measurement,result
CC(C)(C)c1nc2c(s1)c1nc(N)ncc1c1ccc(NS(=O)(=O)c3c(F)cccc3F)c(F)c12,enzyme activity,inhibitor,radiometric,1 µM,remaining activity,118%
CNCc1ccccc1-c1csc([C@H](C)Nc2nc(C)nc3cc(OC)c(OC)cc23)c1,cell-free assay,,competition with immobilised ligand,1 µM,remaining binding,90%
CN1CC(Oc2cnc(C#N)cc2-c2ccn3nc(NC(=O)C4CC4)cc3c2)C1,enzyme activity,inhibitor,,1 µM,inhibition,10%
CNC(=O)c1cc(Oc2ccc(NC(=O)Nc3ccc(Cl)c(C(F)(F)F)c3)cc2)ccn1,cell-free assay,,,0.3 µM,inhibition,51%
Cc1nc(Cc2cccc(C(F)(F)F)c2)sc1-c1ccc(C(N)=O)nc1,cell-free assay,,competition with immobilised ligand,1 µM,remaining binding,93%
Cc1cnc(NC2CCOCC2)nc1-n1cnc(C(=O)NC(CN)c2cc(F)cc(Cl)c2)c1 (centres unmarked),enzyme activity,inhibitor,radiometric,1 µM,remaining activity,88%
CC(C)c1ccc(NC(=O)c2cccs2)c(-c2nc3ccccc3[nH]c2=O)c1,enzyme activity,inhibitor,,1 µM,activity vs control,100%
CN(C)c1ncnc(-c2ccc3nc(Nc4cc(CN5CCN(C(=O)CC(F)(F)F)CC5)ccn4)[nH]c3c2)c1Cl,cell-free assay,,competition with immobilised ligand,1 µM,remaining binding,100%
CC(C)(O)[C@H]1CC[C@H](Nc2ccc3ncc(-c4cccc(C(F)(F)F)c4)n3n2)CC1,enzyme activity,inhibitor,,1 µM,remaining activity,95.1%
Cc1sc(C(=O)NC2COC2)cc1-n1cc(NC(=O)Nc2c(F)cccc2Cl)cn1,enzyme activity,inhibitor,,10 µM,remaining activity,102%
O=C1NC(=O)c2cc(Nc3ccc(F)cc3)c(Nc3ccc(F)cc3)cc21,cell-free assay,,,0.5 µM,remaining signal,101%
Cc1cc(NC(=O)c2cccc3cc(-c4cccc5[nH]nc(N)c45)ccc23)ccc1F,enzyme activity,inhibitor,,0.1 µM,activity vs control,106%
COc1ccc2cc(OCC3(C(=O)O)CN(C(=O)c4ccc(F)cc4)C3)ccc2c1,cell-free assay,,competition with immobilised ligand,1 µM,remaining binding,100%
CCN(CC)c1ccc(C2=NNC(=O)CC2C)cc1[N+](=O)[O-] (centres unmarked),enzyme activity,inhibitor,,10 µM,remaining activity,119%
CC/C(=N\NC(=O)NCc1cccc(O)c1)c1ccc(O)c(C)c1O,enzyme activity,inhibitor,,0.1 µM,inhibition,-5.1%
CNC(=O)Nc1ccc2c(c1)CC[C@@]21OC(=O)N(CC(=O)N(Cc2ccc(F)cc2)[C@@H](C)C(F)(F)F)C1=O,cell-free assay,,competition with immobilised ligand,1 µM,remaining binding,76%
O=C(Nc1cnn(-c2csc(C(=O)NC3COC3)c2)c1)Nc1ccccc1Cl,enzyme activity,inhibitor,,5 µM,remaining activity,96.4%
O=c1nc(-c2ccccn2)sc2ccccc12,binding,,competition with immobilised ligand,1 µM,remaining binding,96%
Nc1ncnc2occ(-c3ccc(NC(=O)Nc4cc(C(F)(F)F)ccc4F)cc3)c12,cell-free assay,,,20 µM,remaining signal,71%
C#Cc1cccc(Nc2ncnc3cc(OCCOC)c(OCCOC)cc23)c1,cell-free assay,,,0.5 µM,remaining signal,115%
